From ChEMBL document CHEMBL1131107 (J Med Chem, 1998) come the findings set out here.

Test [1] has as its target T1, Protein farnesyltransferase (Rattus norvegicus, UniProt Q02293+Q04631). In words: Inhibition of Farnesyltransferase from rat brain.
In test [2] the test system is NIH3T3. In words: Inhibition of Ras processing in Hras-transformed NIH3T3 cells at 15 uM.
Another test deals with NIH3T3 (Mus musculus). In words: Inhibition of Ras processing in Hras transformed NIH3T3 cells.
In test [3] the test system is NIH3T3. In words: Inhibition of Ras processing in Hras-transformed NIH3T3 cells.
Test [4] has as its target T1, Protein farnesyltransferase. Briefly: Inhibition of FTase in competitive manner with respect to FPP (farnesyl diphosphate) at 6.0 uM FPP and 0.36 uM Ras peptide. The test is classed as protein-complex assay. The method in brief:
(§1)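 FTase IC50 (nM) measured at varied substrate levels to test competition: FPP 0.6 or 6.0 μM and Ras C-terminal peptide 0.36 or 3.6 μM. Competition with FPP was judged from the shift in IC50 as FPP and peptide concentrations changed.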

For test [5] the target is unchanged. In words: Inhibition of Farnesyltransferase in competitive manner with respect to FPP (farnesyl diphosphate) at 0.6 uM FPP and 0.36 uM Ras peptide. The test is classed as protein-complex assay. Put shortly:
as §1

Test [6] shares this target. Briefly: Inhibition of Farnesyltransferase in competitive manner with respect to FPP (farnesyl diphosphate) at 0.6 uM FPP and 3.6 uM Ras peptide. The test is classed as protein-complex assay. Put shortly: as §1

As for `CC(C(C/C=C/c1nc2ccccc2o1)c1ccc(Cl)cc1)N(Cc1ccc2ccccc2c1)C(=O)CC(CC(=O)O)C(=O)O` (centres undefined), the IC50 in test [1] was found to be 28 nM.

Regarding `C[C@@H]([C@H](C/C=C/c1nc2ccccc2o1)c1ccc2c(c1)OCO2)N(Cc1ccc2ccccc2c1)C(=O)[C@H]1OC(C(=O)[O-])(C(=O)[O-])O[C@@H]1C(=O)[O-].[Na+].[Na+].[Na+]`, the IC50 in test [1] was found to be 7.2 nM. This compound also gave an Inhibition in the test on NIH3T3 [2] of 42%.

`CC(C(Cc1ccc(Cl)cc1)c1ccc(Cl)cc1)N(C)C(=O)CC(CC(=O)O)C(=O)O` (centres undefined): the IC50 in test [1] is > 10000 nM.

With `CC(C(C/C=C/c1nc2ccccc2o1)c1ccc2c(c1)OCO2)N(Cc1ccc2ccccc2c1)C(=O)C1OC(C(=O)O)(C(=O)O)O[C@H]1C(=O)O` (single isomer, unassigned), the IC50 in the test on NIH3T3 (Mus musculus) is 17000 nM; in test [1], 8 nM.

Consider `CC(C(C/C=C/c1nc2ccccc2o1)c1ccc2c(c1)OCO2)N(Cc1ccc2ccccc2c1)C(=O)CC(CC(=O)O)C(=O)O` (centres undefined), for which half-maximal inhibition in test [1] (IC50) required 23 nM.

Take `C[C@@H]([C@H](C/C=C/c1nc2ccccc2o1)c1ccc2c(c1)OCO2)N(Cc1ccc2ccccc2c1)C(=O)[C@@H]1OC(C(=O)O)(C(=O)O)O[C@H]1C(=O)O`: the IC50 came to 1200 nM with NIH3T3 [3] and 3.9 nM in test [1].

Consider `C[C@@H]([C@H](C/C=C/c1nc2ccccc2o1)c1ccc2c(c1)OCO2)N(Cc1ccc2ccccc2c1)C(=O)[C@@H]1OC(C(=O)O)(C(=O)O)O[C@@H]1C(=O)O`, for which the IC50 in test [4] turned out to be 45 nM; in test [5] it was 5.6 nM; with NIH3T3 [3], 4300 nM; in test [1], 5 nM; in test [6] it was 7.2 nM.

As for `C[C@H]([C@@H](C/C=C/c1nc2ccccc2o1)c1ccc2c(c1)OCO2)N(Cc1ccc2ccccc2c1)C(=O)[C@@H]1OC(C(=O)O)(C(=O)O)O[C@@H]1C(=O)O`, the figures for the IC50 (in the test on NIH3T3 [3]; in test [1]) were 8800 nM and 6 nM, respectively.

Take `C[C@@H]([C@H](C/C=C/c1nc2ccccc2o1)c1ccc2c(c1)OCO2)N(Cc1ccc2ccccc2c1)C(=O)[C@H]1OC(C(=O)O)(C(=O)O)O[C@H]1C(=O)O`: the figures for the IC50 (in the test with NIH3T3 [3]; in test [1]) were 10000 nM and 3.9 nM, respectively.

Regarding `CC(C(C/C=C/c1ccc2ccccc2c1)c1ccc(Cl)cc1)N(Cc1ccc2ccccc2c1)C(=O)CC(CC(=O)O)C(=O)O` (centres undefined), inhibition in test [1] was half-maximal at 51 nM (IC50).
